The source made the active and inactive calls. The rule behind the calls is not given here.
Columns and labels:
[1] = Cytotoxicity against BCL-XL-dependent human NCI-H146 cells in presence of 10% human serum
Bcl-2-like protein 1 [2] = target: T1, Bcl-2-like protein 1 (Homo sapiens, UniProt Q07817); assay: Inhibition of BCL-XL (unknown origin) incubated for 1 hr by TR-FRET assay
Bcl-2-like protein 1 [3] = target: T1, Bcl-2-like protein 1; assay: Inhibition of BCL-XL (unknown origin) incubated for 1 hr in presence of 1% human serum by TR-FRET assay
[4] = target: Apoptosis regulator Bcl-2 (Homo sapiens, UniProt P10415); assay: Inhibition of BCL-2 (unknown origin) incubated for 1 hr by TR-FRET assay
[5] = Cytotoxicity against BCL-XL-dependent human NCI-H146 cells in presence of 10% human serum incubated for 48 hrs by Cell titerGlo reagent based assay; assay type: functional; settings: NCI-H146, 48 h
Bcl-2-like protein 1 [6] = target: T1, Bcl-2-like protein 1; assay: Binding affinity to BCL-XL (unknown origin)
[7] = Cmax in SCID-Beige mouse at 5 mg/kg, ip; assay type: ADME, organism-based; parameters: dose 5 mg/kg, route intraperitoneal; settings: in vivo
Outline: (§1)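 Nontumor-bearing SCID-Beige mice got a single IP dose of 5 mg/kg. Vehicle was 5% DMSO, 10% EtOH, 20% Cremophor ELP and 65% DSW. Pharmacokinetic parameters were taken from plasma exposure after the single dose.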

[8] = Tmax in SCID-Beige mouse at 5 mg/kg, ip; assay type: ADME, organism-based; parameters: dose 5 mg/kg, route intraperitoneal; settings: in vivo; outline: as §1
[9] = AUC in SCID-Beige mouse at 5 mg/kg, ip; assay type: ADME, organism-based; parameters: dose 5 mg/kg, route intraperitoneal; settings: plasma; outline: as §1
[10] = Drug concentration in SCID-Beige mouse at 5 mg/kg, ip after 12 hrs; assay type: ADME, organism-based; parameters: dose 5 mg/kg, route intraperitoneal; settings: in vivo, read-out: Drug uptake; outline: as §1
Bcl-2-like protein 2 = target: T2, Bcl-2-like protein 2 (Homo sapiens, UniProt Q92843); assay: Binding affinity to BCL-W (unknown origin)
T2 sequence (Q92843 whole entry): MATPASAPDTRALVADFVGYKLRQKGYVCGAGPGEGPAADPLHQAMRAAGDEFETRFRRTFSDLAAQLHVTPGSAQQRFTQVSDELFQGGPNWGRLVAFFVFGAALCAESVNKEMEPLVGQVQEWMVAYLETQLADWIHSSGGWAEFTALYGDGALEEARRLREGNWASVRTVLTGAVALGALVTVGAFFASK

[11] = target: Induced myeloid leukemia cell differentiation protein Mcl-1 (Homo sapiens, UniProt Q07820); assay: Binding affinity to MCL1 (unknown origin)
Mus musculus [12] = assay: Reduction in platelets count in SCID-Beige mouse at 5 mg/kg, ip after 6 hrs; assay type: functional, organism-based; parameters: dose 5 mg/kg
Outline: (§2)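 Nontumor-bearing female SCID-Beige mice received a single IP dose of 5 mg/kg in the 5% DMSO/10% EtOH/20% Cremophor ELP/65% DSW vehicle. Blood was taken by retro-orbital bleed at regular intervals after dosing and platelets were counted.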

Mus musculus [13] = assay: Reduction in platelets count in SCID-Beige mouse at 5 mg/kg, ip after 72 hrs; assay type: functional, organism-based; parameters: dose 5 mg/kg; outline: as §2
[14] = Antitumor activity against BCL-XL-dependent human NCI-H146 cells xenografted in SCID-Beige mouse assessed as tumor growth inhibition at 5 mg/kg, ip for 14 days; assay type: functional; settings: route intraperitoneal
Outline: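 Female SCID-Beige mice carried subcutaneous NCI-H146 xenografts and were dosed at 5 mg/kg IP QD ×14, or with an equal volume of vehicle (5% DMSO/10% EtOH/20% Cremophor ELP/65% DSW). There were 5 mice per time point. Tumor volume was calculated as W²·L·0.5 from perpendicular diameters and tracked over time. Treated and untreated groups were compared by Student's t test (p < 0.05).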

Apoptosis regulator Bcl-2, sequence (P10415 whole entry): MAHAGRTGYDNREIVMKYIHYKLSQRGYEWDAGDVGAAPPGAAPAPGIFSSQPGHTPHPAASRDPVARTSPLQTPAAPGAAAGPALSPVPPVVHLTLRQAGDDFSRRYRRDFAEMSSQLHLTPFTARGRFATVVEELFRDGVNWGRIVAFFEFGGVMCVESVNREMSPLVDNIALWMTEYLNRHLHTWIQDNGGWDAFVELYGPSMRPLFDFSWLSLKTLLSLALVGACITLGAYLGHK
T1 sequence (Q07817 whole entry): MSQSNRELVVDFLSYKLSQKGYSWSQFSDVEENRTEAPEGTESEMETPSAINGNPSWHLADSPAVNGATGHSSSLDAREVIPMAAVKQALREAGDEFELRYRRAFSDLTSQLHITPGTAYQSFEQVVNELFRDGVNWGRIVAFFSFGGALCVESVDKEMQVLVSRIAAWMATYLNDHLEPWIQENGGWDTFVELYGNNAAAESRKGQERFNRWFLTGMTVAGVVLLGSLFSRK
Induced myeloid leukemia cell differentiation protein Mcl-1, sequence (Q07820 whole entry): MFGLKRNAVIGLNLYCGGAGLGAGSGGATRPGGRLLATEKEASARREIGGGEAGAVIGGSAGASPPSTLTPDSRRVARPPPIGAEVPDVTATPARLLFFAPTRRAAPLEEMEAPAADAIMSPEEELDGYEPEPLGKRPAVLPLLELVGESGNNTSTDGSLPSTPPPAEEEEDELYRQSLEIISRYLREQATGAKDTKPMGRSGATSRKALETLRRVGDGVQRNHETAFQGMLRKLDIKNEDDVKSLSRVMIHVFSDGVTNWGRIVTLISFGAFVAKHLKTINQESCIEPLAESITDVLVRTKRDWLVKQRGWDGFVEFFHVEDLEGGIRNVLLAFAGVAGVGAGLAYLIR

Compound	Ki (Bcl-2-like protein 1 [2]) [nM]	Ki (Bcl-2-like protein 1 [3]) [nM]	Ki [4] [µM]	EC50 [5] [µM]	also measured
NCc1ccc(OCCCc2sc(-c3ccc4c(c3)/C(=N/Nc3nc5ccccc5s3)CCC4)nc2C(=O)O)cc1					EC50 [1]: 0.55 µM
O=C(Nc1nc2ccccc2s1)c1cccc2c1CN(c1nc(C(=O)O)c(CCCOc3ccc(-n4ncc5cncnc54)cc3)s1)CC2	0.042	0.38	0.17		
O=C(Nc1nc2ccccc2s1)c1cccc2c1CN(c1nc(C(=O)O)c(CCOc3cccc(-n4ncc5cncnc54)c3)s1)CC2	2.22	41.1	0.1		
CN1CCN(CCCNc2ncnc3c2cnn3-c2ccc(OCCCc3sc(N4CCc5cccc(C(=O)Nc6nc7ccccc7s6)c5C4)nc3C(=O)O)cc2)CC1	< 0.01	0.03			
CN(C)CC#Cc1cc(F)c(OCCCc2sc(N3CCc4cccc(C(=O)Nc5nc6ccccc6s5)c4C3)nc2C(=O)O)cc1F	0.03	0.33	0.09	0.126	
CN(C)CC#Cc1ccc(OCCCc2sc(N3CCc4cccc(C(=O)Nc5nc6ccccc6s5)c4C3)nc2C(=O)O)cc1	0.02	0.28		0.6	
O=C(Nc1nc2ccccc2s1)c1cccc2c1CN(c1nc(C(=O)O)c(CCCOc3cccc(-n4ncc5cncnc54)c3)s1)CC2	0.34	10.4	0.22		
CN(C)CC#Cc1ccc(OCCCc2sc(N3CCc4cccc(C(=O)Nc5nc6ccccc6s5)c4C3)nc2C(=O)O)cc1F	0.01	1.12	0.088	0.051	
O=C(Nc1nc2ccccc2s1)c1cccc2c1CN(c1nc(C(=O)O)c(CCCOc3ccc(-n4cccn4)cc3)s1)CC2	< 0.01	0.99	0.15		
c1ccc(-n2ncc3cncnc32)cc1					Kd (Bcl-2-like protein 1 [6]): 4000 µM
CN(C)CC#Cc1ccc(OCCCc2sc(N3CCc4cccc(C(=O)Nc5nc6ccccc6s5)c4C3)nc2C(=O)O)c(Cl)c1		0.41	0.28	0.18	
CN(C)CC#Cc1ccc(OCCCc2sc(N3CCc4cccc(C(=O)Nc5nc6ccccc6s5)c4C3)nc2C(=O)O)c(F)c1 [A-1155463]	< 0.01	0.1	0.08	0.065	Cmax [7]: 1800 nM; Tmax [8]: 2 h; AUC [9]: 9.19 µM·h; concentration at 12 h [10]: 180 nM; Ki (Bcl-2-like protein 2): 0.019 µM; Ki [11]: > 0.44 µM; inhibition (Mus musculus [12]): Active; inhibition (Mus musculus [13]): inactive; Imax [14]: 44%
CN(C)CCCNc1ncnc2c1cnn2-c1ccc(OCCCc2sc(N3CCc4cccc(C(=O)Nc5nc6ccccc6s5)c4C3)nc2C(=O)O)cc1	< 0.01		0.24		
O=C(Nc1nc2ccccc2s1)c1cccc2c1CN(c1nc(C(=O)O)c(CCCCOc3ccc(-n4ncc5cncnc54)cc3)s1)CC2		55.4			
O=C(Nc1nc2ccccc2s1)c1cccc2c1CN(c1nc(C(=O)O)c(CCOc3ccc(-n4ncc5cncnc54)cc3)s1)CC2 [A-1107969]	12.4	320	0.09		

— ChEMBL document CHEMBL3351549, “Discovery of a Potent and Selective BCL-XL Inhibitor with in Vivo Activity” (ACS Med Chem Lett, 2014)
